Compound activity as filed in PubChem BioAssay.
ABHD4 inh = inhibitors of mouse ABHD4. Q8VD66. inhibition, % at 8.92 µM. purified mABHD4, FP-Rh probe fluorescence polarization. hit rate 0.54% among 370,000;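 active means inhibition exceeding the mean over every tested compound plus 3 SD, cut at about 30% in these data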
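Material: mouse ABHD4 enzyme, wild type; Benchmarks: S159A mutant high control, sample median low control; Buffer or medium: HEPES pH 7.0, NaCl, Pluronic buffer; Signal: fluorescence polarization; Read-out: percent inhibition of probe binding, normalized to plate controls; Timing: pre-incubation 45 min, probe exposure 60 min, at 25 °C; Dosing: 8.92 µM, single dose.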
TCR CD3 inh = inhibitors of human TCR-CD3 interaction; TAMRA-labeled TCR probe fluorescence, biochemical; inhibition, % at 9.4 µM; hit rate 0.37% among 360,000;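 further: recombinant mutant TCR 2C K166C tagged with TAMRA read by polarization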
Tn6 DDE FP = inhibitors of Tn6 peptide binding to human fibrin DD(E) | P02675 | Fibrin DD(E) TRITC-Tn6 fluorescence polarization displacement | inhibition, % at 8.3 µM | hit rate 0.21% among 370,000;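 active means inhibition above a per-campaign cutoff: mean of compounds within control limits plus 3 SD, cut at about 15% in these data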
SIAE inh = inhibitors of human sialic acid acetylesterase SIAE | Q9HAT2 | SIAE FP-Rh probe binding, fluorescence polarization | AID 1053197 | hit rate 0.69% among 370,000 | inhibition, % at 9.66 µM;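 active means inhibition above a cutoff: mean of compounds within the control limits plus 3 SD of those, cut at about 17% in these data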
Target sequence (Q9HAT2 whole entry, looked up): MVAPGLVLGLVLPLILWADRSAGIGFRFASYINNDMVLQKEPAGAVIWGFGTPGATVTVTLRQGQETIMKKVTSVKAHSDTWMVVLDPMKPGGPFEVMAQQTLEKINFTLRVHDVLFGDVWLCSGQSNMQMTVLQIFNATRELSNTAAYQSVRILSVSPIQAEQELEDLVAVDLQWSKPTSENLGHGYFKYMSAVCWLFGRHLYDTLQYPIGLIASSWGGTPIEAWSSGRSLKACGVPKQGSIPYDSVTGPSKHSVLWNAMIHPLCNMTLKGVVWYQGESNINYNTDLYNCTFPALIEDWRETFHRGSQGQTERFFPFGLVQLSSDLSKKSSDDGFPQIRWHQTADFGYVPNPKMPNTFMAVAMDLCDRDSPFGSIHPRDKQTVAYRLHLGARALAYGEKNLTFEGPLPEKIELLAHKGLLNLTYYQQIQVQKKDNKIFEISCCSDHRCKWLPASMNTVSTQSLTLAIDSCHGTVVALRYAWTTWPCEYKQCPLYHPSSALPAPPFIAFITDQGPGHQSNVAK
DDE Tn7 FP inh = disrupts Tn7 cyclic peptide binding to fibrin D-Dimer-E complex; FP displacement of FITC-Tn7 peptide from fibrin DD(E); 0% = median of compound wells per plate; inhibition, % at 8.3 µM; AID 720508; hit rate 0.13% among 370,000;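 active means inhibition above the mean of compounds falling within the control limits plus 3 SD of them, cut at about 14% in these data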
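Assay system: human fibrin DD(E). Input: DD(E) 2 µM final. Medium: Tris buffer with calcium and detergent, pH 7.8. Compound dosing: single point at 8.3 µM. Timing: 10 min plus 3 h, room temperature. Technique: fluorescence polarization of the labelled Tn7 tracer. Read-out: percent inhibition. Replicates: singlicate testing.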
HTRA1 inh = blocks human HTRA1 serine peptidase; Q92743; recombinant HTRA1, FP-rhodamine activity-based probe, fluorescence polarization; inhibition, % at 5.96 µM; hit rate 0.5% among 340,000; in the data active means inhibition above about 36%
HTRA1 inh conf = HTRA1 (human) inhibition, confirmation; shares compounds with HTRA1 inh; recombinant HTRA1, FP-rhodamine activity-based probe, fluorescence polarization; inhibition, % at 5.96 µM; hit rate 66% among 1,600;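 active means mean inhibition over three repeats above a set limit taken from the earlier primary screen, cut at about 37% in these data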;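 further: inhibitors block probe binding so polarization drops and inhibition rises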
BSA TAMRA ctr = interferes with TAMRA-BSA probe, flagging TCR-CD3 hits; shares compounds with TCR CD3 inh; TAMRA-labeled BSA probe fluorescence counterscreen; inhibition, % at 9.4 µM; hit rate 10% among 1,200; in the data active means inhibition above about 23%
TCR-CD3 conf = confirmation of human TCR-CD3 interaction inhibitors; AID 652036; TAMRA-labeled TCR probe fluorescence binding assay; shares compounds with TCR CD3 inh; hit rate 48% among 1,200; inhibition, % at 9.4 µM
Tn6 DDE ctr = counter-screen for inhibitors of Tn6 peptide binding to fibrin DD(E) | shares compounds with Tn6 DDE FP | TRITC-Tn6 fluorescence polarization displacement; 0% = median of compound wells, not DMSO | inhibition, % at 8.3 µM | hit rate 2% among 680;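 active means inhibition above the mean of test compounds lying between the control limits plus 3 SD of those, cut at about 14% in these data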
Tn6 DDE conf = DD(E)-Tn6 binding inhibition, FP confirmation; shares compounds with Tn6 DDE FP; AID 720631; FP displacement of TRITC-Tn6 peptide from DD(E); 0% = per-plate median of test wells; hit rate 10% among 680; inhibition, % at 8.3 µM;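 active means inhibition above the mean of compounds lying within the control limits plus 3 SD, cut at about 16% in these data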
mABHD4 conf = ABHD4 (mouse) inhibition, FP confirmation; shares compounds with ABHD4 inh; hit rate 55% among 1,800; purified mABHD4, FP-Rh probe fluorescence polarization; inhibition, % at 8.92 µM;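 active means mean inhibition across replicates above the hit cutoff set in the primary screen, cut at about 30% in these data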
SIAE inh conf = confirmation of human SIAE inhibitors | shares compounds with SIAE inh | SIAE FP-Rh activity-based probe, fluorescence polarization | inhibition, % at 9.66 µM | hit rate 13% among 2,300 | AID 1117263;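 active means mean inhibition of the replicates above the hit cutoff set in the primary screen, cut at about 17% in these data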;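 further: inhibitors lower polarization as more probe stays unbound to SIAE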
Numbers stand for hits; n = inactive; x = no result shown. Only some compounds are listed: those with a hit (about 1.8% of all), similar ones and a draw of the others. Unless noted, no stated cut-off is given here; in the data, active means inhibition above about 19%; inactive means the rest.

SMILES | ABHD4 inh | TCR CD3 inh | Tn6 DDE FP | SIAE inh | DDE Tn7 FP inh | HTRA1 inh | HTRA1 inh conf | SIAE inh conf | others
COc1ccccc1Nc1ccc2c(O)cc(S(=O)(=O)O)cc2c1 | 86 | 40 | n | 28 | n | 69 | 53 | 53
Cc1cc(C(=O)COc2cccc3cccnc23)c(C)n1C | 74 | n | 30 | 23 | n | 80 | n | n | Tn6 DDE ctr=n;Tn6 DDE conf=n;mABHD4 conf=n
COc1cc(/C=C/c2ccc3c(Br)cc(Br)c(O)c3n2)ccc1O | n | n | n | 27.7 | n | 43.9 | n | n
O=C(N/N=C/c1cc2c3c(c1O)CCCN3CCC2)c1ccccc1O | 44 | 69 | n | 43 | n | 51 | 58 | 36 | BSA TAMRA ctr=31;TCR-CD3 conf=68;mABHD4 conf=n
COc1cc(CNc2ccc(O)cc2)cc(Br)c1OCc1ccccc1 | 52 | 22 | n | 26 | n | 57 | n | n | mABHD4 conf=n
COC(=O)[C@H]1C[C@@]2(CC=C(C)C)c3ccccc3N(C(=O)OC(C)(C)C)[C@H]2N1C(=O)OC(C)(C)C | n | x | n | n | n | x | x | x
Cc1ccc(-c2ccccc2NC(=O)CS(=O)CC(=O)Nc2ccc(C)c(Cl)c2)o1 (stereo not drawn) | 35.9 | 85.4 | n | 45.4 | n | 38.8 | n | n | BSA TAMRA ctr=n;TCR-CD3 conf=n;mABHD4 conf=n
O=C(Nc1ccc2[nH]c(=S)sc2c1)c1ccccc1 | n | n | n | n | n | n | x | x
Cc1cc(C(=O)N2CCC(C)(C(=O)NS(=O)(=O)C3CC3)C2)n(C(C)(C)C)n1 (stereo not drawn) | n | n | n | n | n | x | x | x
Cc1cc(C(=O)COc2ccccc2C(N)=O)c(C)n1C | n | n | n | n | n | n | x | x
CC(=O)c1ccc(NCC(=O)N2CCN(S(=O)(=O)c3ccccc3)CC2)cc1 | n | n | n | n | n | n | x | x
CN1N=C(N)c2cn(C3OC(COP(=O)(O)O)C(O)C3O)c3ncnc1c23 (stereo not drawn) | n | n | n | n | n | n | x | x
COc1ccc(Br)cc1CNc1ccc2[nH]c(=O)[nH]c2c1 | n | n | n | n | n | n | x | x
O=C(N/N=C/c1cc(Br)c(O)c(Br)c1)c1cc2c(ccc3ccccc32)o1 | n | n | n | 57 | n | 46 | 49 | 26
COc1ccc(CNC(=O)c2[nH]c(C(F)(F)F)nc2-c2ccccc2)cc1OC | n | n | n | n | n | x | x | x
CC(C)(C)n1nnnc1C(c1cc2ccccc2o1)N1CCOCC1 (stereo not drawn) | n | n | n | n | n | x | x | x
CCc1nc2ccc(C(=O)NCCOc3ccc(OC)cc3)cn2c1N(CCN(C)C)CC1CC1 | n | n | n | n | n | x | x | x
COc1cc(/C=N/NC(=O)c2ccccc2)ccc1O | n | n | n | n | n | n | x | x
CCC(CC)COC(=O)C1=C(C)NC(=O)NC1c1ccc(N(C)C)cc1 (stereo not drawn) | n | n | n | n | n | n | x | x
CCCC(=Nc1ccc(N)cc1)C1=C(O)C(C(=O)OC)C(C)(C)CC1=O (stereo not drawn) | 79.3 | 66.7 | 126.1 | 35.2 | n | 60.7 | 59.2 | n | BSA TAMRA ctr=n;TCR-CD3 conf=n;Tn6 DDE ctr=n;Tn6 DDE conf=17.0;mABHD4 conf=n
CCOc1ccc(C(CN2CCOCC2)C(C)=O)cc1OC (stereo not drawn) | n | n | n | n | n | x | x | x
